Most compounds without a hit are left out; they make up all but 3.9% or so of the library.
HCV NS3 hel inh = inhibitors of HCV NS3 helicase, primary screen, biochemical, Cy5 molecular beacon fluorescence; NS3 helicase DNA unwinding; Hepatitis C virus NS3 helicase; 0.56% of 290,000 active; inhibition, % at 10.9 µM;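 active = inhibition above the mean of all tested compounds plus 3 SD, set per campaign, cut at about 35% in these data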;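 also: 0% = DMSO wells and 100% = thioflavine S control wells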
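assay system = NS3 helicase fragment of HCV | buffer or medium = MOPS pH 6.5, MgCl2, DTT, Tween20, BSA | timing = 60 min unwinding reaction at 25 °C after ATP addition | signal = Cy5 beacon fluorescence read at start and 1 h | read-out basis = % inhibition of unwinding | control set = low DMSO, high thioflavine S at 110 µM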
HSP90 inh = HSP90 inhibitors, primary screen, cell lysate, luminescence; Rabbit reticulocyte lysate, luciferase refolding luminescence, 3 h; inhibition, % at 5.6 µM; 0.91% of 290,000 active; AID 1789, 2009;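 active = inhibition above the screen-wide mean plus 3 SD, computed separately per campaign, cut at about 16% in these data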;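 also: 0% = DMSO wells and 100% = 60 µM geldanamycin wells; inhibitors lower the luminescence because luciferase stays unfolded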
HSF1 activator = HSF-1 activators, primary screen, NIH3T3-HGL cells, MG132 stress, luminescence, single point; activation, % at 9 µM; AID 504408, 2011; 1.7% of 300,000 active; NIH3T3-HGL HSF-1 luciferase reporter, 8 h; 100% = twice DMSO control signal;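 active = mean replicate activation of at least 50% with a set share of replicates each reaching 50%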;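 also: 0% = median of the neutral control wells and 100% = twice that signal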
HSF1 inh = HSF1 inhibitors in luciferase reporter cells, primary screen, cell-based, NIH3T3, luminescence | 0.77% of 300,000 active | AID 2098, 2009 | NIH3T3-HGL HSE-luciferase, MG132-induced, luminescence 8 h; stronger effect = lower value | activity change, negative = inhibition, % at 7.5 µM (by protocol);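 active = more than half of replicate wells show activity change below -50%, luminescence cut by over half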;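 also: luciferase reports HSF-1 transcriptional activity via heat shock element; 0% = median of DMSO wells and -100% = zero luminescence signal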
DNA FID counter = compounds displacing fluorescent DNA intercalator, primary screen, artefact control for HCV NS3 helicase inhibitor project, biochemical, FID fluorescence; 0.17% of 290,000 active; DNA fluorescent intercalator displacement; inhibition, % at 7.9 µM; in the data active = inhibition above about 37%;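 also: 0% = vehicle and 100% = reference compound; higher means more ethidium bromide displaced from hairpin DNA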
HCV core dimer = inhibitors of HCV core protein dimerization, primary screen, biochemical, TR-FRET, high-throughput. TR-FRET GST/Flag-core106 dimerization, 1536-well. inhibition, % at 5 µM. 0.33% of 300,000 active;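 active = inhibition above the mean of all tested compounds plus 3 SD, set per screening campaign, cut at about 45% in these data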
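Assay system: Tagged HCV core106 pair (GST and Flag) | Buffer or medium: KF-containing HEPES buffer, pH 7.45, DTT, CHAPS, BSA | Also added: Eu donor and XL665 acceptor anti-tag antibodies | Dosing: One concentration, 5 µM, in 0.5% DMSO | Timing: 4 h at 22.5 °C | Technique: TR-FRET 671 and 617 nm emission | Repeats: Singlicate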
* marks the source's active call; other numbers are inactive results; ? = inconclusive; . = no result shown; ! = repeats disagree.

SMILES | HCV NS3 hel inh | HSP90 inh | HSF1 activator | HSF1 inh | DNA FID counter | HCV core dimer
Cc1occc1C(=O)N/N=C/C=C/c1ccccc1 | 5 | 5 | 34 | 21 | -3 | -5
COc1ccc(N(C(=O)c2cc3ccccc3oc2=O)C2C=CS(=O)(=O)C2)cc1 (stereo unspecified) | 1 | -3 | 2 | 1 | -4 | -2
CCC(=O)Nc1ccc(C(=O)CSc2nc(N)cc(N)n2)cc1 | 7 | -1 | 8 | 4 | -2 | 0
Cc1csc2ncc(C(=O)NCc3ccccn3)c(=O)n12 | 3 | 3 | 4 | 0 | -5 | -2
O=C(COc1ccccc1Cl)N1CCc2ccccc21 | -3 | 1 | 74* | 57 | -11 | .
Cc1oc(-c2ccc(Cl)cc2)nc1CN1CCCC(C(=O)NCCCN2CCOCC2)C1 (stereo unspecified) | -59 | 0 | 2 | 2 | 45* | 2
O=C1CCCC/C1=N\Nc1ccc(C2CCCCC2)cc1 | 30 | 2 | -59 | -56* | -24 | 7
CCOc1cc(/C=C/C(=O)c2ccc3c(c2)OCCO3)ccc1OCC(=O)N(C)C | -12 | 0 | 68* | 53 | -41 | 3
C#CCOCCOCCOCCNc1nc(N2CCN(C(=O)[C@H](CCCCN)n3cc(C(N)CO)nn3)CC2)nc(N2CCN(C(=O)[C@H](CCC(=O)O)n3cc(C(N)Cc4ccc(O)cc4)nn3)CC2)n1 (stereo partly specified) | . | . | 1 | 1 | . | .
NNc1nnc2c3cc(F)ccc3n(CCc3ccccc3)c2n1 | -52 | 4 | -52 | ? | -21 | 8
CCOc1ccc(/C=N/NC(=O)C(O)c2ccccc2)c(O)c1 (stereo unspecified) | -1 | -6 | -86 | -82* | -9 | -2
CN1CCN(C(=O)c2ccc(Cn3cc(Cl)cn3)o2)CC1 | -9 | 7 | 64* | 15 | -1 | 3
CCCS(=O)(=O)c1nc(S(=O)(=O)c2ccc(C)cc2)c(N2CCc3ccccc3C2)s1 | -6 | -4 | 54* | 25 | -3 | -2
O=c1c2c3c(sc2n(CCN2CCCCC2)c(=O)n1Cc1ccco1)CCCCC3 | -9 | 2 | 7 | 3 | 1 | 6
CC(C)(C)C(=O)N1CCN(CCN2C(=O)c3cccc4cccc(c34)C2=O)CC1 | -3 | -6 | -61 | -53* | -11 | -6
Cc1cc(C)n(Cc2ccc(Cl)cc2Cl)c(=O)c1S(=O)(=O)c1ccccc1 | 1 | 1 | 59* | 23 | -2 | 3
COc1ccc(N(C(=O)c2ccco2)C(C(=O)NC2CCCC2)c2cccs2)cc1 (stereo unspecified) | 0 | 2 | 66* | 15 | -22 | 6
C/C(CC(=O)Nc1ccc(N(C)C)cc1)=N\NC(=O)c1ccncc1 | 8 | -4 | -5 | 1 | -11 | -6
CC(C)(C)OC(=O)N[C@@H](Cc1ccccc1)C(=O)NCC1CCC(C(=O)N[C@@H](CC(=O)O)C(=O)O)CC1 (stereo partly specified) | 7 | -4 | -71 | -63* | -1 | -2
C/C(=N\O)C1CCCCC1 | 5 | -3 | -66 | -57* | -2 | 1
CCSc1ncc(Cl)c(C(=O)Nc2ccccc2C)n1 | 10 | -3 | 55* | 10 | -5 | 4
CCNc1ccc(C(=O)OC(C(=O)NC(N)=O)C(C)C)cc1[N+](=O)[O-] (stereo unspecified) | -2 | 4 | -2 | -1 | 1 | -1
CSc1ccccc1OC1CCN(Cc2ccccc2)CC1 | -32 | -3 | 0 | -10 | 8 | 4
CCc1ccc(NC(=O)c2nc(S(=O)(=O)Cc3ccccc3)ncc2Cl)cc1 | -11 | 0 | -70 | ? | -24 | 11
O=C(COC(=O)c1ccccc1-n1cnnn1)c1ccc(F)cc1 | . | . | -57 | -53* | . | 0
SMILES | HCV NS3 hel inh | HSP90 inh | HSF1 activator | HSF1 inh | DNA FID counter | HCV core dimer
CC1=CC(=C2C(=O)c3ccccc3C2=O)C=C(C)N1C | -10 | -1 | 23 | 14 | 4 | -10
COc1cc(C(=O)NCCC(=O)NCCCN2CCCCC2)cc(OC)c1OC | 2 | 2 | -1 | -3 | -1 | -8
O=S(=O)(c1ccc(F)cc1)N1CCCN(c2nccc(C(F)(F)F)n2)CC1 | 10 | 1 | 7 | 4 | -17 | -5
CC(=O)c1cccc(NC(=O)CC2CCCC2)c1 | 2 | -2 | 6 | -2 | -9 | 6
CC1CC(=O)Nc2ccc([N+](=O)[O-])cc2N1C (stereo unspecified) | 4 | -3 | 7 | -4 | 2 | -3
Cc1ccsc1/C=N/Nc1nc2ccccc2s1 | -9 | -3 | 66* | 36 | -3 | -7
O=C(C1CCN(c2nnc(-n3cccc3)s2)CC1)N1CCN(Cc2ccc3c(c2)OCO3)CC1 | -13 | -2 | -3 | -1 | -21 | 12
CCCCOc1ccc(N2CC(C(=O)NCCc3ccc(OC)c(OC)c3)CC2=O)cc1 (stereo unspecified) | 1 | 1 | -87 | -82* | -47 | 3
CN1CCN(c2ccc(NC(=O)c3ccc([N+](=O)[O-])o3)cc2Cl)CC1 | -12 | 1 | -79 | -78* | 17 | 0
CC(=O)Oc1c(Cl)cc(Cl)cc1/C=C/c1ccc2ccccc2n1 | 0 | -3 | 161* | 119 | -1 | 5
Cc1ccc(S(=O)(=O)N2CCC(C(=O)N[C@@H](Cc3ccccc3)C(=O)O)CC2)cc1 | 0 | -4 | -81 | -78* | -34 | -3
Cc1cccc(C)c1NC(=S)N/N=C/c1c(Cl)cccc1Cl | 6 | 4 | -25 | -20 | -1 | 5
O=C(N/C(=C\c1cccnc1)C(=O)N1CCCCC1)c1cccc(Br)c1 | -7 | 3 | -14 | -1 | -25 | -5
Cc1ccc(C2=NN(C(=O)c3cccs3)C(c3ccccc3O)C2)cc1 (stereo unspecified) | -1 | -2 | 80* | 54 | 0 | 15
CC(=O)Nc1ccc(/C=N/Nc2nc3ccccc3s2)cc1 | 0 | -3 | 68* | 47 | -3 | .
NC(=O)c1ccsc1NC(=O)COC(=O)C1CC2CCCC(C1)C2=O (stereo unspecified) | 8 | 1 | -6 | 0 | -16 | 4
Cn1cc(C(=O)N/N=C/c2cc(Br)cs2)c2ccccc21 | -9 | 1 | 60* | 20 | -2 | -1
CN(CC(=O)Nc1cccc(F)c1)C(=O)CCCn1c(=O)oc2ccccc21 | . | . | 0 | 3 | . | -5
O=C(COC(=O)c1cc(-c2cccs2)nc2ccccc12)NCc1ccco1 | 9 | 1 | 6 | 0 | -10 | 63*

Assay outcomes deposited in PubChem by several laboratories.
